SIAE primary = human SIAE inhibitors, primary screen, biochemical, fluorescence polarization, FP-Rh probe, 1536-well HTS. SIAE FP-Rh probe binding. inhibition, % at 9.66 µM. 0.69% of 370,000 active;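 active = inhibition above a cutoff: mean of compounds within the control limits plus 3 SD of those, cut at about 17% in these data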;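 also: 0% = plate median of compound wells and 100% = probe without SIAE protein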
PRMT1 FP inh = PRMT1 methyltransferase inhibitors, primary screen, biochemical, fluorescence polarization; 1.3% of 370,000 active; AID 652257, 2013; recombinant PRMT1, activity-based probe fluorescence polarization; inhibition, % at 2.79 µM;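 active = inhibition above about 21% made by adding two undisclosed values, limit read from the data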
Target sequence (Q99873 whole entry, looked up): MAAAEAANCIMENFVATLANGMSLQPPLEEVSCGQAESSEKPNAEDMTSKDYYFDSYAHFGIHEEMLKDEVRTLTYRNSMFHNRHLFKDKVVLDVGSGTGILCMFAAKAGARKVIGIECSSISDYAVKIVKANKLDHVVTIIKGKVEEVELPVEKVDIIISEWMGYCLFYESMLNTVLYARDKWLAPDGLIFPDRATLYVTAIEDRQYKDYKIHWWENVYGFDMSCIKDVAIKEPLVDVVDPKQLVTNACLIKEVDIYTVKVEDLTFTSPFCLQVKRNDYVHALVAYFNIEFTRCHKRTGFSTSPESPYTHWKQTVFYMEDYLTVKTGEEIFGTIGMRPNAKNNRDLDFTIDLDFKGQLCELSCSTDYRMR
rCAG RNA binder = binders of r(CAG) RNA repeats, primary screen, biochemical, fluorescence; r(CAG) RNA repeat, TO-PRO-1 dye displacement fluorescence; 1.3% of 370,000 active; inhibition, % at 3 µM;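 active = inhibition above the plate cutoff, the mean of all test compounds on that plate plus 3 SD, cut at about 35% in these data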;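 also: 0% = DMSO alone and 100% = 100 µM mitoxantrone as full dye displacement; higher means more dye released from RNA so lower well fluorescence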
HTRA1 inhibitor = HTRA1 serine protease inhibitors, primary screen, biochemical, fluorescence polarization, HTS. Q92743. recombinant HTRA1, FP-rhodamine activity-based probe. inhibition, % at 5.96 µM. 0.5% of 340,000 active. AID 504803, 2011; in the data active = inhibition above about 36%;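 also: 0% = enzyme with DMSO and 100% = wells lacking enzyme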
mABHD4 FP = ABHD4 inhibitors, primary screen, biochemical, fluorescence polarization, mouse; (Lyso)-N-acylphosphatidylethanolamine lipase (Mus musculus), Q8VD66; purified mABHD4, FP-Rh probe fluorescence polarization; 0.54% of 370,000 active; inhibition, % at 8.92 µM;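 active = inhibition exceeding the mean over every tested compound plus 3 SD, cut at about 30% in these data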;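 also: 0% = plate median of compound wells and 100% = S159A mutant with DMSO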
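Assay system: wild-type mouse ABHD4 protein; compound: single nominal dose of 8.92 µM, 0.89% DMSO final; schedule: 45 min + 60 min at 25 °C; measured by: FP readout, ex 525 nm / em 598 nm; evaluation: % inhibition of FP-Rh probe binding versus controls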
TCR-CD3 inh = inhibitors of human TCR-CD3 interaction, primary screen, biochemical, fluorescence, TAMRA-labeled TCR probe | inhibition, % at 9.4 µM | 0.37% of 360,000 active | AID 651800, 2012; in the data active = inhibition above about 19%;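 also: recombinant mutant TCR 2C K166C tagged with TAMRA read by polarization; 0% = receptor in buffer alone and 100% = receptor with positive control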
rCAG binder conf = small molecules binding CAG repeat RNA – biochemical, fluorescence, confirmation; shares compounds with rCAG RNA binder; 70% of 4,300 active; r(CAG) RNA repeat, TO-PRO-1 dye displacement fluorescence; inhibition, % at 3 µM;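 active = inhibition above a per-plate cutoff, the mean inhibition of sample wells plus 3 SD, cut at about 35% in these data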;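 also: loss of TO-PRO-1 fluorescence as compound displaces dye from 1x1 AA loop RNA; 0% = DMSO only wells and 100% = 100 µM mitoxantrone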
DNA CAG counter = displacement of TO-PRO-1 from CAG DNA duplex, counter-screen for rCAG RNA repeat binder project, biochemical, fluorescence, TO-PRO-1 dye, d(CAG) DNA oligo. 94% of 4,300 active. d(CAG) DNA oligo TO-PRO-1 dye displacement. shares compounds with rCAG RNA binder. inhibition, % at 3 µM;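 active = inhibition above its plate's cutoff, the mean test-well inhibition plus 3 SD, cut at about 4.8% in these data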;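 also: 0% = DNA dye mix with DMSO and 100% = 100 µM mitoxantrone; hits displace the dye from DNA and so lower well fluorescence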
mABHD4 conf = ABHD4 inhibitors, retest, confirmation, biochemical, fluorescence polarization, mouse | shares compounds with mABHD4 FP | purified mABHD4, FP-Rh probe fluorescence polarization | inhibition, % at 8.92 µM | 55% of 1,800 active;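 active = mean inhibition across replicates above the hit cutoff set in the primary screen, cut at about 30% in these data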;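 also: 0% = wild-type ABHD4 with DMSO and 100% = catalytically dead S159A mutant with DMSO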
SIAE confirm = human SIAE inhibitors, retest, confirmation, biochemical, fluorescence polarization, FP-Rh probe, triplicate. SIAE FP-Rh activity-based probe. inhibition, % at 9.66 µM. shares compounds with SIAE primary. AID 1117263, 2014. 13% of 2,300 active;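 active = mean inhibition of the replicates above the hit cutoff set in the primary screen, cut at about 17% in these data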;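 also: 0% = SIAE with DMSO and probe and 100% = probe without SIAE; inhibitors lower polarization as more probe stays unbound to SIAE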
Starred values were filed as active, the others as inactive. Most compounds without a hit are left out; they make up all but 3.5% or so of the library.

How did O=C(Nc1cccc(S(=O)(=O)N2CCOCC2)c1)c1cn(-c2ccccc2)nc1-c1ccccc1 do in these assays?
SIAE primary: -137; PRMT1 FP inh: -1; rCAG RNA binder: 14; HTRA1 inhibitor: -57; mABHD4 FP: -25; TCR-CD3 inh: 10

What do the screens show for `COc1ccccc1N1C(=O)c2cccc3c(C(=O)O)ccc(c23)C1=O`?
SIAE primary: 1; PRMT1 FP inh: -1; rCAG RNA binder: 3; HTRA1 inhibitor: 5; mABHD4 FP: 0; TCR-CD3 inh: 4

How did Cc1ccc(CNC(=O)O[C@H]2CC[C@@]34CCCN3C(=O)CCC[C@H]4[C@H]2C)cc1 do in these assays?
SIAE primary: 7; PRMT1 FP inh: -4; mABHD4 FP: -1

How did COc1cc(C(=O)Nc2scc(-c3ccc(Br)cc3)c2C(=O)O)cc(OC)c1OC do in these assays?
SIAE primary: 23*; PRMT1 FP inh: -6; rCAG RNA binder: 39*; HTRA1 inhibitor: -1; mABHD4 FP: -37; TCR-CD3 inh: -1; rCAG binder conf: 86*; DNA CAG counter: 53*; SIAE confirm: 31*

Results for Nc1nc2cc(S(=O)(=O)NC3=NCCCCC3)ccc2s1 ?
SIAE primary: -9; PRMT1 FP inh: 17; rCAG RNA binder: 7; HTRA1 inhibitor: 1; mABHD4 FP: -3; TCR-CD3 inh: 8

How did CCOc1ccc2nc(/N=C/c3nc(-c4ccc(Br)cc4)oc3O)sc2c1 do in these assays?
SIAE primary: -12; PRMT1 FP inh: -2; rCAG RNA binder: 11; HTRA1 inhibitor: -14; mABHD4 FP: 7; TCR-CD3 inh: 7

How did Cc1ccc(-c2nnc(SCC(=O)Nc3ccc(Oc4ccccc4)cc3)n2-c2ccc(Cl)cc2)cc1 do in these assays?
SIAE primary: 1; PRMT1 FP inh: -1; rCAG RNA binder: 8; mABHD4 FP: 6

Results for Cc1ccc(S(=O)(=O)N2[C@@H](c3ccccc3F)C(C(=O)O)=CC[C@H]2c2ccc(C(C)C)cc2)cc1 ?
SIAE primary: -1; PRMT1 FP inh: -2; rCAG RNA binder: 77*; HTRA1 inhibitor: -53; mABHD4 FP: 33*; TCR-CD3 inh: -1; rCAG binder conf: 81*; DNA CAG counter: 47*; mABHD4 conf: 27

How did COC(=O)[C@]12C[C@H](CC(=O)NCCC(C)C)C(=O)N(Cc3ccc(Cl)cc3Cl)C1=C[C@H](COCc1ccccc1)O[C@@H]2C do in these assays?
SIAE primary: -3; PRMT1 FP inh: -5; rCAG RNA binder: 1; mABHD4 FP: 0

Results for COCCNC(=O)C1Nc2ccc(C(F)(F)F)cc2C2C=CCC12 (stereo unspecified) ?
SIAE primary: 8; PRMT1 FP inh: 9; rCAG RNA binder: 44*; HTRA1 inhibitor: 30; mABHD4 FP: 33*; TCR-CD3 inh: -4; rCAG binder conf: 2; DNA CAG counter: 2; mABHD4 conf: 0

Results for O=C(CSc1nnc(-c2ccccc2F)n1Cc1ccco1)Nc1ccccc1-c1ccccc1 ?
SIAE primary: -3; PRMT1 FP inh: 16; rCAG RNA binder: 3; mABHD4 FP: 4

How did CCN(CC)c1ccc(C=C2C(=O)OC3(CCCCC3)OC2=O)cc1 do in these assays?
SIAE primary: -130; PRMT1 FP inh: 5; rCAG RNA binder: -4; HTRA1 inhibitor: -47; mABHD4 FP: -58; TCR-CD3 inh: -54

Results for CCCCOc1ccc(C(=O)NC2CCCCN(CC)C2=O)cc1 (stereo unspecified) ?
SIAE primary: 3; PRMT1 FP inh: 0; rCAG RNA binder: -3; mABHD4 FP: 1

What do the screens show for `COc1cccc(/C=C2\CC3(OC(=O)c4ccc(Cl)cc4)CCCN2C3)c1` (stereo unspecified)?
SIAE primary: -4; PRMT1 FP inh: -2; rCAG RNA binder: 1; mABHD4 FP: -1

What do the screens show for `Cc1[nH]c2ccccc2c1/C=N/NC(=O)c1cccc(S(=O)(=O)Nc2ccccc2Cl)c1`?
SIAE primary: 37*; PRMT1 FP inh: 2; rCAG RNA binder: 48*; HTRA1 inhibitor: 6; mABHD4 FP: 21; TCR-CD3 inh: -5; rCAG binder conf: 63*; DNA CAG counter: 21*; SIAE confirm: 11

How did O=C(O)[C@@H]1CCCN1C(=O)c1ccccc1N1C(=O)[C@@H]2Cc3c([nH]c4ccccc34)C(c3cccc(Cl)c3)N2C1=O (stereo partly specified) do in these assays?
SIAE primary: 44*; PRMT1 FP inh: 5; rCAG RNA binder: 35*; HTRA1 inhibitor: -13; mABHD4 FP: -24; TCR-CD3 inh: 15; rCAG binder conf: 49*; DNA CAG counter: 13*; SIAE confirm: -11

What do the screens show for `COc1ccc(NC(=O)Nc2nc(C(N)Cc3ccc(C(F)(F)F)cc3)cs2)cc1` (stereo unspecified)?
SIAE primary: 29*; PRMT1 FP inh: -3; rCAG RNA binder: 37*; mABHD4 FP: 26; TCR-CD3 inh: -6; rCAG binder conf: 17; DNA CAG counter: 2; SIAE confirm: 16

How did COc1cc(C2c3c([nH]c(=O)[nH]c3=O)Nc3ccc4ccccc4c32)ccc1O (stereo unspecified) do in these assays?
SIAE primary: 30*; PRMT1 FP inh: -1; rCAG RNA binder: 43*; HTRA1 inhibitor: 8; mABHD4 FP: 15; TCR-CD3 inh: 4; rCAG binder conf: 24; DNA CAG counter: 8.2*; SIAE confirm: 37*

Screens as filed in PubChem.
